{
  "source": "ChEMBL document CHEMBL4266027",
  "about": "“Cyanobufalins: Cardioactive Toxins from Cyanobacterial Blooms” (J Nat Prod, 2018)",
  "key": {"BT-474": {"system": "BT-474", "assay": "Cytotoxicity against human BT474 cells assessed as decrease in cell viability after 72 hrs by MTS assay", "type": "functional, cell-based", "conditions": "BT-474, 72 h", "summary_of_the_method": "(§1)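 Cell proliferation assay using the MTS reagent. Compounds were tested as a dilution series, and EC50 values were derived from the concentration–response data.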"}, "SK-OV-3": {"system": "SK-OV-3", "assay": "Cytotoxicity against human SKOV3 cells assessed as decrease in cell viability after 72 hrs by MTS assay", "type": "functional, cell-based", "conditions": "SK-OV-3, 72 h", "summary_of_the_method": "as §1"}, "PANC-1": {"system": "PANC-1", "assay": "Cytotoxicity against human PANC1 cells assessed as decrease in cell viability after 72 hrs by MTS assay", "type": "functional, cell-based", "conditions": "PANC-1, 72 h", "summary_of_the_method": "as §1"}, "HCT-116": {"system": "HCT-116", "assay": "Cytotoxicity against human HCT116 cells assessed as decrease in cell viability after 72 hrs by MTS assay", "type": "functional, cell-based", "conditions": "HCT-116, 72 h", "summary_of_the_method": "as §1"}, "HepG2": {"system": "HepG2", "assay": "Cytotoxicity against human HepG2 cells assessed as decrease in cell viability after 72 hrs by MTS assay", "type": "functional, cell-based", "conditions": "HepG2, 72 h", "summary_of_the_method": "as §1"}, "DU-145": {"system": "DU-145", "assay": "Cytotoxicity against human DU145 cells assessed as decrease in cell viability after 72 hrs by MTS assay", "type": "functional, cell-based", "conditions": "DU-145, 72 h", "summary_of_the_method": "as §1"}, "HT-1080": {"system": "HT-1080", "assay": "Cytotoxicity against human HT1080 cells assessed as decrease in cell viability after 72 hrs by MTS assay", "type": "functional, cell-based", "conditions": "HT-1080, 72 h", "summary_of_the_method": "as §1"}, "MES-SA": {"system": "MES-SA", "assay": "Cytotoxicity against human MESSA cells assessed as decrease in cell viability after 72 hrs by MTS assay", "type": "functional, cell-based", "summary_of_the_method": "as §1"}, "MES-SA/Dx5": {"system": "MES-SA/Dx5", "assay": "Cytotoxicity against human MES-SA/Dx5 cells assessed as decrease in cell viability after 72 hrs by MTS assay", "type": "functional, cell-based", "conditions": "MES-SA/Dx5, 72 h", "summary_of_the_method": "as §1"}, "786-0": {"system": "786-0", "assay": "Cytotoxicity against human 786-O cells assessed as decrease in cell viability after 72 hrs by MTS assay", "type": "functional, cell-based", "conditions": "786-0, 72 h", "summary_of_the_method": "as §1"}, "Daudi": {"system": "Daudi", "assay": "Cytotoxicity against human Daudi cells assessed as decrease in cell viability after 72 hrs by MTS assay", "type": "functional, cell-based", "summary_of_the_method": "as §1"}, "THP-1": {"system": "THP-1", "assay": "Cytotoxicity against human THP1 cells assessed as decrease in cell viability after 72 hrs by MTS assay", "type": "functional, cell-based", "conditions": "THP-1, 72 h", "summary_of_the_method": "as §1"}, "HeLa": {"system": "HeLa", "assay": "Cytotoxicity against human HeLa cells assessed as decrease in cell viability after 72 hrs by MTS assay", "type": "functional, cell-based", "summary_of_the_method": "as §1"}, "MCF7": {"system": "MCF7", "assay": "Cytotoxicity against human MCF7 cells assessed as decrease in cell viability after 72 hrs by MTS assay", "type": "functional, cell-based", "conditions": "MCF7, 72 h", "summary_of_the_method": "as §1"}, "BXPC-3": {"system": "BXPC-3", "assay": "Cytotoxicity against human BxPC3 cells assessed as decrease in cell viability after 72 hrs by MTS assay", "type": "functional, cell-based", "conditions": "BXPC-3, 72 h", "summary_of_the_method": "as §1"}, "LoVo": {"system": "LoVo", "assay": "Cytotoxicity against human LoVo cells assessed as decrease in cell viability after 72 hrs by MTS assay", "type": "functional, cell-based", "summary_of_the_method": "as §1"}, "[1]": {"assay": "Cytotoxicity against human LOX cells assessed as decrease in cell viability after 72 hrs by MTS assay", "type": "functional, cell-based", "summary_of_the_method": "as §1"}, "U-87 MG": {"system": "U-87 MG", "assay": "Cytotoxicity against human U87MG cells assessed as decrease in cell viability after 72 hrs by MTS assay", "type": "functional, cell-based, U-87MG ATCC", "summary_of_the_method": "as §1"}, "NCI-N87": {"system": "NCI-N87", "assay": "Cytotoxicity against human NCI-N87 cells assessed as decrease in cell viability after 72 hrs by MTS assay", "type": "functional, cell-based", "conditions": "NCI-N87, 72 h", "summary_of_the_method": "as §1"}, "A549": {"system": "A549", "assay": "Cytotoxicity against human A549 cells assessed as decrease in cell viability after 72 hrs by MTS assay", "type": "functional, cell-based", "conditions": "A549, 72 h", "summary_of_the_method": "as §1"}, "NCI-H1975": {"system": "NCI-H1975", "assay": "Cytotoxicity against human NCI-H1975 cells assessed as decrease in cell viability after 72 hrs by MTS assay", "type": "functional, cell-based", "conditions": "NCI-H1975, 72 h", "summary_of_the_method": "as §1"}, "MV4-11": {"system": "MV4-11", "assay": "Cytotoxicity against human MV411 cells assessed as decrease in cell viability after 72 hrs by MTS assay", "type": "functional, cell-based", "conditions": "MV4-11, 72 h", "summary_of_the_method": "as §1"}, "MDA-MB-468": {"system": "MDA-MB-468", "assay": "Cytotoxicity against human MDA-MB-468 cells assessed as decrease in cell viability after 72 hrs by MTS assay", "type": "functional, cell-based", "conditions": "MDA-MB-468, 72 h", "summary_of_the_method": "as §1"}, "HUVEC": {"system": "HUVEC", "assay": "Cytotoxicity against human HUVEC cells assessed as decrease in cell viability after 72 hrs by MTS assay", "type": "cell-based", "summary_of_the_method": "as §1"}, "MRC5": {"system": "MRC5", "assay": "Cytotoxicity against human MRC5 cells assessed as decrease in cell viability after 72 hrs by MTS assay", "type": "cell-based", "conditions": "MRC5, 72 h", "summary_of_the_method": "as §1"}, "H22": {"system": "H22", "assay": "Cytotoxicity against mouse H22 cells assessed as decrease in cell viability after 72 hrs by MTS assay", "type": "functional, cell-based", "conditions": "H22, 72 h", "summary_of_the_method": "as §1"}, "CCRF S-180": {"system": "CCRF S-180", "assay": "Cytotoxicity against mouse S180 cells assessed as decrease in cell viability after 72 hrs by MTS assay", "type": "functional, cell-based", "conditions": "CCRF S-180, 72 h", "summary_of_the_method": "as §1"}},
  "data": [
    {"molecule": "CC1(C)[C@@H](OC(N)=O)[C@H]2O[C@H]2[C@]2(C=O)[C@H]3CC[C@]4(C)[C@@H](c5ccc(=O)oc5)[C@@H](Cl)C[C@]4(O)C3=CC[C@@H]12", "values": [
      {"measurement": "EC50", "setting": "BT-474", "result": 3.9, "unit": "nM"},
      {"measurement": "EC50", "setting": "SK-OV-3", "result": 6.1, "unit": "nM"},
      {"measurement": "EC50", "setting": "PANC-1", "result": 2.4, "unit": "nM"},
      {"measurement": "EC50", "setting": "HCT-116", "result": 5.9, "unit": "nM"},
      {"measurement": "EC50", "setting": "HepG2", "result": 3.2, "unit": "nM"},
      {"measurement": "EC50", "setting": "DU-145", "result": 7.2, "unit": "nM"},
      {"measurement": "EC50", "setting": "HT-1080", "result": 5.4, "unit": "nM"},
      {"measurement": "EC50", "setting": "MES-SA", "result": 7.4, "unit": "nM"},
      {"measurement": "EC50", "setting": "MES-SA/Dx5", "result": 5.7, "unit": "nM"},
      {"measurement": "EC50", "setting": "786-0", "result": 2.6, "unit": "nM"},
      {"measurement": "EC50", "setting": "Daudi", "result": 2.8, "unit": "nM"},
      {"measurement": "EC50", "setting": "THP-1", "result": 4.1, "unit": "nM"},
      {"measurement": "EC50", "setting": "HeLa", "result": 5.1, "unit": "nM"},
      {"measurement": "EC50", "setting": "MCF7", "result": 15, "unit": "nM"},
      {"measurement": "EC50", "setting": "BXPC-3", "result": 5.5, "unit": "nM"},
      {"measurement": "EC50", "setting": "LoVo", "result": 6, "unit": "nM"},
      {"measurement": "EC50", "setting": "[1]", "result": 3.2, "unit": "nM"},
      {"measurement": "EC50", "setting": "U-87 MG", "result": 6.4, "unit": "nM"},
      {"measurement": "EC50", "setting": "NCI-N87", "result": 6.3, "unit": "nM"},
      {"measurement": "EC50", "setting": "A549", "result": 3.8, "unit": "nM"},
      {"measurement": "EC50", "setting": "NCI-H1975", "result": 4.9, "unit": "nM"},
      {"measurement": "EC50", "setting": "MV4-11", "result": 6.4, "unit": "nM"},
      {"measurement": "EC50", "setting": "MDA-MB-468", "result": 8.4, "unit": "nM"},
      {"measurement": "EC50", "setting": "HUVEC", "result": 7.7, "unit": "nM"},
      {"measurement": "EC50", "setting": "MRC5", "result": 2.7, "unit": "nM"},
      {"measurement": "EC50", "setting": "H22", "result": 2400, "unit": "nM"},
      {"measurement": "EC50", "setting": "CCRF S-180", "result": "> 20000", "unit": "nM"}
    ]}
  ]
}
